A selection: hits, their analogues and other compounds. The true share with any hit is near 2.3%.
STAT3 blocker: IL-6 driven STAT3 reporter inhibitors, primary screen, U3A cells, luciferase, luminescence, MLSCN library. IL-6 STAT3-luciferase reporter; host cell line lacks STAT1. inhibition, % at 5.5 µM. actives 0.89% (n = 190,000). AID 862, 2007;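 active means inhibition above the mean inhibition across all screened compounds plus 3 SD, cut at about 44% in these data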
STAT3 act: IL-6 driven STAT3 reporter potentiators, primary screen, U3A cells, luciferase, luminescence, MLSCN library; activation (% of control), % at 5.6 µM; actives 0.91% (n = 190,000); IL-6 STAT3-luciferase reporter; 100% = signal with IL-6 EC80 alone; AID 871, 2007;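 active means activation above the screen-wide mean of compound activation plus 3 SD, cut at about 130% in these data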
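Assay system – human STAT1-deficient U3A cells with stable STAT3-luciferase reporter · Also added – IL-6 (33 ng/mL) · Schedule – compound 1 h, then IL-6 6 h at 37 °C · Technique – reporter luminescence signal · Evaluation – % activation versus median of IL-6-stimulated wells · Benchmarks – IL-6-only wells as 100% reference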
C8 TRAIL sens: viability loss with TRAIL in NB7+C8 cells, primary screen, TRAIL sensitizer project, cell-based, ATPlite luminescence; inhibition (viability loss, TRAIL sensitization), % at 10 µM; actives 1% (n = 360,000); AID 624354, 2012;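 active means compounds causing at least 50% loss of cell viability in the single-dose screen, relative to plate controls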
STAT1 blocker: STAT1 signaling inhibitors, primary screen, cell-based, HTS, luciferase reporter | NIH 3T3 STAT1-luciferase reporter, IFN-gamma, luminescence | inhibition, % at 5.5 µM | actives 0.35% (n = 200,000) | AID 920, 2007;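 active means inhibition above a set limit, the mean inhibition across all tested compounds plus 3 SD, cut at about 34% in these data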
PPC-1+TRAIL kill: compounds killing PPC-1 cancer cells with TRAIL present, primary screen, TRAIL potentiator project, ATPLite luminescence, uHTS | AID 1443, 2008 | actives 0.41% (n = 220,000) | cell killing (% activity), % at 4 µM or 5 µM | PPC-1 cells + TRAIL, ATPLite viability luminescence;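 active means cell killing above 50% in the first pass at 4 µM, then a duplicate retest at 5 µM averaging 50% or more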
HSP90 refold inh: HSP90 inhibitors, primary screen, cell lysate, luminescence; Heat shock protein HSP 90 (rabbit reticulocyte lysate; luciferase refolding); Rabbit reticulocyte lysate, luciferase refolding luminescence, 3 h; inhibition, % at 5.6 µM; actives 0.91% (n = 290,000);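 active means inhibition above the screen-wide mean plus 3 SD, computed separately per campaign, cut at about 16% in these data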;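 further: inhibitors lower the luminescence because luciferase stays unfolded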
Of the large screens only hits and unclear results are named; the others gave an inactive call.

COc1ccc(N/C=C/C(=O)c2ccc3c(c2)OCO3)cc1OC	none
CCCCCCCCOC(=O)c1c(CSC(=N)N)n(C)c2cc(Br)c(OC(C)=O)cc12	C8 TRAIL sens 92.4 (no result: STAT3 blocker, STAT3 act, STAT1 blocker)
Cc1cccc([N+](=O)[O-])c1NC(=O)COC(=O)C1CCCO1 (stereo not given)	none (no result: STAT3 blocker, STAT3 act, STAT1 blocker, PPC-1+TRAIL kill, HSP90 refold inh)
O=C(Nc1ccc(-c2cn3ccccc3n2)cc1)c1ccc(Cl)cc1	none
COCCCNc1ccn2nc(-c3ccccc3)cc2n1	C8 TRAIL sens 52.6 (no result: STAT3 blocker, STAT3 act, STAT1 blocker, PPC-1+TRAIL kill, HSP90 refold inh)
Cc1ccc(C2CC(C(F)(F)F)n3nc(C(=O)NCc4c(C)nn(C)c4C)c(Cl)c3N2)cc1 (stereo not given)	STAT3 blocker 60, STAT1 blocker 59
Cc1nc2ccccn2c1-c1csc(Nc2cccc(O)c2)n1	none (no result: PPC-1+TRAIL kill)
CC1CCN(c2nc3ccc(C(=O)NCCCN4CCCCC4)cc3s2)CC1	none (no result: STAT3 blocker, STAT3 act, STAT1 blocker, PPC-1+TRAIL kill)
COc1ccc(C=NNC(=O)NN=Cc2ccc(OC)c(OC)c2)cc1OC	C8 TRAIL sens 72 (no result: STAT3 blocker, STAT3 act, STAT1 blocker, PPC-1+TRAIL kill, HSP90 refold inh)
c1ccc(C2=Nn3c(nnc3-c3ccco3)SC2)cc1	none
CCOCCCNC(=O)c1cc2c(-c3ccc(Cl)cc3)nn(C)c2s1	STAT3 act 135.5
O=C(Nc1nc2ccccc2[nH]1)C12CC3CC(CC(C3)C1)C2	C8 TRAIL sens 69.8
Cc1cc(C)nc(N/N=C/c2sccc2C)n1	none
COc1ccc(C2=Nn3c([n+](C)c4ccccc43)SC2)cc1	STAT1 blocker 35
CC1(C)N=C(N)N=C(N)N1c1ccccc1	C8 TRAIL sens 85
CC(=O)Nc1ccc(NC(=O)CSc2nnc(NC(=O)c3ccccc3F)s2)cc1	C8 TRAIL sens 66.3 (no result: STAT3 blocker, STAT3 act, STAT1 blocker, PPC-1+TRAIL kill, HSP90 refold inh)
Cc1nc(NCC2CCCO2)nc2c1C(=O)CC(C)C2 (stereo not given)	C8 TRAIL sens 52.2
CN(C)c1cccc(C(=O)N/N=C/c2ccsc2)c1	C8 TRAIL sens 57.6
Cc1ccc(-c2nnc(N3CCN(C(=O)CN4C(=O)c5ccccc5C4=O)CC3)c3ccccc23)cc1	none (no result: PPC-1+TRAIL kill)
Cc1ccc(Cl)cc1N1CCN(C(=O)Cc2c(C(=O)O)[nH]c3ccc(Cl)cc23)CC1	none
C#Cc1ccc(NC(=O)C2(C)CCN2C(=O)CC(c2ccccc2)c2ccccc2)cc1 (stereo not given)	C8 TRAIL sens 93.1 (no result: STAT3 blocker, STAT3 act, STAT1 blocker, PPC-1+TRAIL kill, HSP90 refold inh)
COc1ccc(-n2ncc3c(NCC(C)C)ncnc32)cc1	none
Cc1ccc(Cn2nc(-c3ccccc3)nc2-c2ccccc2)cc1	none
COc1cccc(C(=O)NC(=S)Nc2ccc3[nH]c(=O)[nH]c3c2)c1	none (no result: STAT3 blocker, STAT3 act, STAT1 blocker, PPC-1+TRAIL kill)
Cc1scc(C(=O)N/N=C/c2ccsc2)c1C	C8 TRAIL sens 62.1, PPC-1+TRAIL kill 54.3
CCc1ccc(/C=N/NC(=O)c2c[nH]c3ccccc23)s1	C8 TRAIL sens 54.5
CCN1CCN(CC(=O)c2c[nH]c3ccccc23)CC1	STAT3 act 133.1
CC(C)OC(=O)CNc1n[nH]c(=S)[nH]c1=O	HSP90 refold inh 16.8
Cn1cnc([N+](=O)[O-])c1Sc1nc2ccccc2[nH]1	none (no result: STAT3 blocker, STAT3 act, STAT1 blocker)
O=C(CSc1nnc(CNc2ccc(F)cc2)o1)c1ccccc1	none (no result: PPC-1+TRAIL kill)
CCN(CC)c1ccc(C(=C2C=CC(=[N+](CC)CC)C=C2)c2ccc(N(CC)CC)cc2)cc1	C8 TRAIL sens 88.1 (no result: STAT3 blocker, STAT3 act, STAT1 blocker, PPC-1+TRAIL kill, HSP90 refold inh)
Cc1ccc(C(=O)CC(=O)c2ccc(C(C)(C)C)cc2)cc1	none
Cc1ccc(C(=O)O/N=C2\CCCc3ccccc32)cc1	none
Cc1ccc(-c2cc(C(=O)O)n(-c3ccc(S(N)(=O)=O)cc3)n2)cc1	none
C#CCSc1nnc(-c2cc3c(C(F)(F)F)nn(C)c3s2)n1C	C8 TRAIL sens 89.4
CC(/C=C/c1cccc([N+](=O)[O-])c1)=N/NC(=O)c1cccnc1	none
O=C(Nc1ccc(CN2CCOCC2)cc1)c1cc2ccccc2o1	none
Cn1c(=O)c(C(=O)c2ccccc2)nc2ccccc21	none
COc1cc(C2Nc3ccccc3C(=O)N2c2ccccc2)ccc1O (stereo not given)	STAT3 act 133.0
Clc1cc(Cl)cc(Nc2ccccc2CN(C/C=C/c2ccc3c(c2)OCO3)Cc2ccccc2)c1	none (no result: STAT3 blocker, STAT3 act, STAT1 blocker, PPC-1+TRAIL kill, HSP90 refold inh)
CCCCCCCCCCCCCCCC[n+]1ccc(/C=N/O)cc1	PPC-1+TRAIL kill 70.2
